In brackets after ≈: the same amount, converted by molar mass. Activity calls are given as the source filed them. The calls are words filed in the database; no cut-off is given here.
How the values were obtained:
Staphylococcus aureus [1] = test: Antibacterial activity against Staphylococcus aureus assessed as bacterial growth inhibition after 24 hrs by CLSI protocol based broth microdilution assay; assay type: functional
Staphylococcus aureus [2] = test: Antibacterial activity against methicillin-resistant Staphylococcus aureus assessed as bacterial growth inhibition after 24 hrs by CLSI protocol based broth microdilution assay; assay type: functional
Escherichia coli = test: Antibacterial activity against Escherichia coli assessed as bacterial growth inhibition after 24 hrs by CLSI protocol based broth microdilution assay; assay type: functional
Pseudomonas aeruginosa = test: Antibacterial activity against Pseudomonas aeruginosa assessed as bacterial growth inhibition after 24 hrs by CLSI protocol based broth microdilution assay; assay type: functional
Candida tropicalis = test: Antifungal activity against Candida tropicalis assessed as fungal growth inhibition after 24 hrs by CLSI protocol based broth microdilution assay; assay type: functional
Candida albicans = test: Antifungal activity against Candida albicans assessed as fungal growth inhibition after 24 hrs by CLSI protocol based broth microdilution assay; assay type: functional
Bacillus cereus = test: Antibacterial activity against Bacillus cereus assessed as bacterial growth inhibition after 24 hrs by CLSI protocol based broth microdilution assay; assay type: functional
Enterococcus faecium = test: Antibacterial activity against Enterococcus faecium assessed as bacterial growth inhibition after 24 hrs by CLSI protocol based broth microdilution assay; assay type: functional
Staphylococcus aureus [3] = test: Antibiofilm activity against methicillin-resistant Staphylococcus aureus ATCC 43300 assessed as reduction in biofilm biomass at 0.5 to 4 mg/L after 24 hrs by MTT assay; assay type: functional, organism-based; conditions: dose mg/L 0.5-4, time 24.0 hrs
Method in brief: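 Biofilm growth of MRSA ATCC 43300 measured in the presence of compound in cultivation plates, with a DMSO control. Significance of control vs treated is given at p < 0.05, 0.01 and 0.001.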

Staphylococcus aureus [4] = test: Inhibition of Staphylococcus aureus ATCC 6538 fabI expressed in Escherichia coli BL21 (DE3) assessed as oxidation of NADPH to NADP+ using trans-2-octenoyl CoA as substrate incubated for 2 hrs in presence of NADPH by spectrophotometric analysis

Compound	Activity (Staphylococcus aureus [1])	Activity (Staphylococcus aureus [2])	MIC (Escherichia coli) [µg/mL]	MIC (Pseudomonas aeruginosa) [µg/mL]	MIC (Candida tropicalis) [µg/mL]	MIC (Candida albicans) [µg/mL]	MIC (Staphylococcus aureus [1]) [µg/mL]	MIC (Staphylococcus aureus [2]) [µg/mL]	MIC (Bacillus cereus) [µg/mL]	MIC (Enterococcus faecium) [µg/mL]	Activity (Staphylococcus aureus [3])	inhibition (Staphylococcus aureus [4])
Oc1c(Br)cc(Br)cc1/C=N\c1cc(C(F)(F)F)ccc1Cl	inactive	inactive	≥ 64	≥ 64	≥ 64	≥ 64						
Oc1ccc(Br)cc1/C=N\c1cccc(OC(F)(F)F)c1			≥ 64	≥ 64	≥ 64	≥ 64						
Oc1ccc(Br)cc1CNc1cc(C(F)(F)F)ccc1F			≥ 64	≥ 64	≥ 64	≥ 64	16 (≈ 43.9 µM)	16 (≈ 43.9 µM)				
Oc1ccc(NCc2cc(Br)cc(Br)c2O)cc1			≥ 64	≥ 64	≥ 64	≥ 64						
Oc1c(Br)cc(Cl)cc1/C=N\CCc1ccc(Br)cc1			≥ 64	≥ 64	≥ 64	≥ 64						
Oc1ccc(Br)cc1CNc1cccc(OC(F)(F)F)c1			≥ 64	≥ 64	≥ 64	≥ 64						
Oc1c(Cl)cc(Cl)cc1CNc1cc(C(F)(F)F)ccc1Cl			≥ 64	≥ 64	≥ 64	≥ 64	≤ 2		≤ 2	≤ 2	Active	Active
Oc1cccc(/N=C\c2cc(Cl)cc(Br)c2O)c1			≥ 64	≥ 64	≥ 64	≥ 64						
Oc1c(Br)cc(Br)cc1/C=N\c1cc(C(F)(F)F)ccc1F	inactive	inactive	≥ 64	≥ 64	≥ 64	≥ 64						
Oc1c(Br)cc(Br)cc1CNc1cc(C(F)(F)F)ccc1F			≥ 64	≥ 64	≥ 64	≥ 64	4 (≈ 9.03 µM)	4 (≈ 9.03 µM)				
Oc1ccc(Br)cc1CNc1cc(C(F)(F)F)ccc1Cl			≥ 64	≥ 64	≥ 64	≥ 64	2 (≈ 5.25 µM)	1 (≈ 2.63 µM)	≤ 2	≤ 2	Active	Active
Oc1ccc(Cl)cc1CNc1cc(C(F)(F)F)ccc1F			≥ 64	≥ 64	≥ 64	≥ 64	4 (≈ 12.5 µM)	32 (≈ 100 µM)				
Oc1cc(Cl)ccc1Oc1ccc(Cl)cc1Cl [TRICLOSAN]			≥ 64	≥ 64	≥ 64	≥ 64						
Oc1c(Br)cc(Cl)cc1CNCCc1ccc(F)cc1			≥ 64	≥ 64	≥ 64	≥ 64						
Oc1ccc(Cl)cc1CNc1ccc(OC(F)(F)F)cc1			≥ 64	≥ 64	≥ 64	≥ 64						
Oc1ccc(Cl)cc1/C=N\c1cc(C(F)(F)F)ccc1Cl			≥ 64	≥ 64	≥ 64	≥ 64						
Oc1ccc(Cl)cc1CNc1cc(C(F)(F)F)ccc1Cl			≥ 64	≥ 64	≥ 64	≥ 64	1 (≈ 2.97 µM)	1 (≈ 2.97 µM)	≤ 2	≤ 2	Active	Active
Oc1cccc(NCc2cc(Cl)cc(Br)c2O)c1			≥ 64	≥ 64	≥ 64	≥ 64						

Compound	Activity (Staphylococcus aureus [1])	Activity (Staphylococcus aureus [2])	MIC (Escherichia coli) [µg/mL]	MIC (Pseudomonas aeruginosa) [µg/mL]	MIC (Candida tropicalis) [µg/mL]	MIC (Candida albicans) [µg/mL]	MIC (Staphylococcus aureus [1]) [µg/mL]	MIC (Staphylococcus aureus [2]) [µg/mL]	MIC (Bacillus cereus) [µg/mL]	MIC (Enterococcus faecium) [µg/mL]	Activity (Staphylococcus aureus [3])	inhibition (Staphylococcus aureus [4])
Oc1c(Br)cc(Cl)cc1/C=N\CCc1ccc(F)cc1			≥ 64	≥ 64	≥ 64	≥ 64						
Oc1c(Br)cc(Cl)cc1CNCCc1ccc(Br)cc1			≥ 64	≥ 64	≥ 64	≥ 64						
C[C@@H]1[C@H](O)[C@@H](C)/C=C/C=C/C=C/C=C/C=C/C=C/C=C/[C@H](O[C@@H]2O[C@H](C)[C@@H](O)[C@H](N)[C@@H]2O)C[C@@H]2O[C@](O)(C[C@@H](O)C[C@@H](O)[C@H](O)CC[C@@H](O)C[C@@H](O)CC(=O)O[C@H]1C)C[C@H](O)[C@H]2C(=O)O [AMPHOTERICIN B]			≥ 64	≥ 64	≥ 64	≥ 64						
Oc1c(Br)cc(Cl)cc1CNc1cccc(C(F)(F)F)c1			≥ 64	≥ 64	≥ 64	≥ 64	≤ 2		≤ 2	≤ 2	Active	Active
Oc1ccc(Cl)cc1/C=N\c1cc(C(F)(F)F)ccc1F			≥ 64	≥ 64	≥ 64	≥ 64						
Oc1c(Cl)cc(Cl)cc1/C=N\c1cc(C(F)(F)F)ccc1Cl			≥ 64	≥ 64	≥ 64	≥ 64						
Oc1ccc(/N=C\c2cc(Br)cc(Br)c2O)cc1	inactive	inactive	≥ 64	≥ 64	≥ 64	≥ 64						
Oc1ccc(Cl)cc1/C=N\c1ccc(OC(F)(F)F)cc1			≥ 64	≥ 64	≥ 64	≥ 64						
Oc1c(Br)cc(Cl)cc1/C=N\c1cccc(C(F)(F)F)c1			≥ 64	≥ 64	≥ 64	≥ 64						
Oc1ccc(Br)cc1/C=N\c1cc(C(F)(F)F)ccc1F			≥ 64	≥ 64	≥ 64	≥ 64						
Oc1c(Br)cc(Br)cc1CNc1cccc(C(F)(F)F)c1			≥ 64	≥ 64	≥ 64	≥ 64	≤ 2		≤ 2	≤ 2	Active	Active
Oc1ccc(Br)cc1/C=N\c1cc(C(F)(F)F)ccc1Cl			≥ 64	≥ 64	≥ 64	≥ 64						
CC1COc2c(N3CCN(C)CC3)c(F)cc3c(=O)c(C(=O)O)cn1c23 (configuration not stated) [OFLOXACIN]			≥ 64	≥ 64	≥ 64	≥ 64						
Oc1c(Br)cc(Cl)cc1/C=N\c1cc(C(F)(F)F)ccc1Cl			≥ 64	≥ 64	≥ 64	≥ 64						
Oc1c(Br)cc(Br)cc1/C=N\c1cccc(C(F)(F)F)c1	inactive	inactive	≥ 64	≥ 64	≥ 64	≥ 64						
CN(C)[C@@H]1C(O)=C(C(N)=O)C(=O)[C@@]2(O)C(O)=C3C(=O)c4c(O)cccc4[C@@](C)(O)[C@H]3C[C@@H]12 [TETRACYCLINE]			≥ 64	≥ 64	≥ 64	≥ 64						
Oc1c(Br)cc(Br)cc1CNc1cc(C(F)(F)F)ccc1Cl			≥ 64	≥ 64	≥ 64	≥ 64	1 (≈ 2.18 µM)	1 (≈ 2.18 µM)	≤ 2	≤ 2	Active	Active
